Source: ChEMBL document CHEMBL3826876, “Toward the Development of Specific G-Quadruplex Binders: Synthesis, Biophysical, and Biological Studies of New Hydrazone Derivatives” (J Med Chem, 2016)
The source made the active and inactive calls. The calls are words filed in the database; no cut-off is given here.

Assays:
[1] = Induction of G-quadruplex formation in synthetic unfolded telomere 23 DNA assessed as increase in molar ellipticity after 10 mins in absence of metal cation by circular dichroism titration method
In short: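 CD titration without metal ions: unfolded oligonucleotide 12-15 µM in 50 mM Tris; ligand added in 0.5 equiv steps, spectrum recorded 10 min after each addition at 20 °C, 230-360 nm, 3 scans averaged.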

[2] = Binding affinity to synthetic c-MYC G-quadruplex DNA assessed as change in melting temperature at 4 mol equiv in presence of 20 mM KCl buffer by circular dichroism spectroscopic analysis
U2OS [3] = experiment: Cytotoxicity against human U2OS cells assessed as cell killing after 1 hr by MTT assay; type: functional, cell-based
In short: (§1)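 U2OS and HCT116 in DMEM with 10% FBS, 1% L-glutamine, seeded at 40000 cells/ml; 24 h later exposed for 1 h or 24 h, then drug-free medium 1-2 days. MTT 1 h at 37 °C, DMSO solubilisation, absorbance 595 nm. IC50 by linear regression; two independent experiments in triplicate, mean ± SE.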

[4] = Effect on synthetic telomere 26 G-quadruplex DNA topology at 4 mol equiv by circular dichroism spectroscopic analysis
In short: (§2)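 CD spectra at 20 °C, 230-360 nm, 3 scans averaged, baseline subtracted; 10 µM G4 or 15 µM duplex in potassium- or lithium-phosphate pH 7.0 buffers with 100 mM KCl (c-kit2, c-myc: 5 mM potassium phosphate, 20 mM KCl); ligand 4 molar equiv added to folded DNA from 6 mM DMSO stock.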

[5] = Effect on synthetic self-complementary DNA 12-mer duplex topology at 4 mol equiv in presence of K+ ions by circular dichroism spectroscopic analysis; in short: as §2
Homo sapiens = species on record: Homo sapiens; experiment: Binding affinity to human 5'-FAM/3'-TAMRA labeled telomere 21 G-quadruplex DNA assessed as increase in melting temperature by FRET assay
In short: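 FRET melting screen in 60 mM potassium cacodylate pH 7.4, labelled probe 400 nM annealed at 85 °C for 10 min; ligands at various concentrations up to 20 µM, diluted from 10 mM DMSO stock via 10 mM HCl. Excitation 450-495 nm, emission 515-545 nm, 30-100 °C in 0.5 °C steps with 30 s hold; ΔTm by curve fitting, triplicate.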

U2OS [6] = experiment: Cytotoxicity against human U2OS cells assessed as cell killing after 24 hrs by MTT assay; type: functional, cell-based; in short: as §1
[7] = Ratio of IC50 for human U2OS cells to stabilization of nuclear G-quadruplex DNA in human U2OS cells
U2OS [8] = experiment: Cytotoxicity against human U2OS cells assessed as cell death after 24 hrs by FACS analysis; type: cell-based
[9] = Cytotoxicity against human HCT116 cells assessed as cell killing after 24 hrs by MTT assay; type: functional, cell-based; conditions: HCT-116, 24 h; in short: as §1
[10] = Cytotoxicity against human HCT116 cells assessed as cell killing after 1 hr by MTT assay; type: functional, cell-based; conditions: HCT-116, 1 h; in short: as §1

Activity [1]: inactive
ΔTm [2]: > 20 °C
Activity [4]: inactive
Activity [5]: inactive
Activity (Homo sapiens): Active
Structure (SMILES): Br.O=Cc1c(-c2ccccc2)nc2n1ccc1nc(-c3ccccc3)c(/C=N/NC3=NCCN3)n12
IC50 (U2OS [3]): 5730 nM
IC50 (U2OS [6]): 845 nM
Ratio [7]: 4
Activity (U2OS [8]): Non-toxic
IC50 [9]: 407 nM
IC50 [10]: 4180 nM
